We go through one compound from ChEMBL document CHEMBL1629660, “Pharmacodynamics of tigecycline against phenotypically diverse Staphylococcus aureus isolates in a murine thigh model” (Antimicrob Agents Chemother, 2009).

Each structure is given as a SMILES string. In brackets after ≈: the same amount, converted by molar mass.

Data set [1] in a line: AUC (0 to 24 hrs) in neutropenic ICR mouse infected with Staphylococcus aureus ATCC 29213 at 50 mg/kg, sc by HPLC. Details: time < 24 hr, dose 50 mg/kg, route subcutaneous. Particulars: plasma. The data set is classed as ADME, organism-based. The method, boiled down: (§1)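 Neutropenic female ICR mice (cyclophosphamide 150 and 100 mg/kg ip, 4 days and 1 day before inoculation), both thighs inoculated im with ~10^7 CFU/ml of ATCC 29213. Single sc doses of 50, 25, 12.5 or 6.25 mg/kg. Cardiac blood taken from groups of six at 8–12 times over 0.5–24 h. Serum measured by HPLC (linear 0.05–5 µg/ml). Two-compartment fit by nonlinear least squares; AUC by trapezoidal rule.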

A short description of data set [2]: AUC (0 to 24 hrs) in neutropenic ICR mouse infected with Staphylococcus aureus ATCC 29213 at 12.5 mg/kg, sc by HPLC. The data set is classed as ADME, organism-based. Further details: time < 24 hr, dose 12.5 mg/kg, route subcutaneous. To be noted: plasma. In a few lines: as §1
For the next data set, the system named is Staphylococcus aureus. Description: Antimicrobial activity against Community-acquired methicillin-resistant Staphylococcus aureus isolate 156 by broth microdilution method. The data set is classed as functional. In a few lines: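 Tigecycline MIC by CLSI broth microdilution, run in triplicate; modal MIC reported. Isolates stored at –80°C in double-strength skim milk and subcultured twice on Trypticase soy agar with 5% sheep blood before use.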

A short description of data set [3]: r2 for fCmax/MIC in methicillin-sensitive Staphylococcus aureus ATCC 25923-infected neutropenic ICR mouse.
A short description of data set [4]: r2 for fT>MIC in hospital-acquired methicillin-resistant Staphylococcus aureus isolate 56-infected neutropenic ICR mouse.

In the case of `CN(C)c1cc(NC(=O)CNC(C)(C)C)c(O)c2c1C[C@H]1C[C@H]3[C@H](N(C)C)C(O)=C(C(N)=O)C(=O)[C@@]3(O)C(O)=C1C2=O` [TIGECYCLINE], the figures for the AUC(0-t) at 24 h in data set [1] and in data set [2] were 49200 ng·h/mL and 9100 ng·h/mL, respectively. In the data set on Staphylococcus aureus, inhibition of growth (MIC) required 0.125 µg/mL (≈ 0.213 µM). The r2 in data set [3] was determined as 0.508; in data set [4], 0.341%.
